# Screening data (PubChem)
# TRAIL sens C8: sensitizes caspase-8 expressing cells to TRAIL; 360,000 compounds, 1% hits; NB7+C8 cells + TRAIL, ATPlite viability luminescence; inhibition (viability loss, TRAIL sensitization), % at 10 µM;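 active means compounds causing at least 50% loss of cell viability in the single-dose screen, relative to plate controls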
# FLuc stim CS: affects firefly luciferase, flagging false hits in luciferase stimulation screens. P08659. ATPlite luciferase biochemical, luminescence, 10 min; 0 = ATP-free wells, 1 = DMSO control. activation factor at 10 µM. 200,000 tested, under 10 active;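 active means luciferase activation factor, scaled between plate controls, of at least 2 with compound at 10 µM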
# Target sequence (P08659 whole entry, looked up): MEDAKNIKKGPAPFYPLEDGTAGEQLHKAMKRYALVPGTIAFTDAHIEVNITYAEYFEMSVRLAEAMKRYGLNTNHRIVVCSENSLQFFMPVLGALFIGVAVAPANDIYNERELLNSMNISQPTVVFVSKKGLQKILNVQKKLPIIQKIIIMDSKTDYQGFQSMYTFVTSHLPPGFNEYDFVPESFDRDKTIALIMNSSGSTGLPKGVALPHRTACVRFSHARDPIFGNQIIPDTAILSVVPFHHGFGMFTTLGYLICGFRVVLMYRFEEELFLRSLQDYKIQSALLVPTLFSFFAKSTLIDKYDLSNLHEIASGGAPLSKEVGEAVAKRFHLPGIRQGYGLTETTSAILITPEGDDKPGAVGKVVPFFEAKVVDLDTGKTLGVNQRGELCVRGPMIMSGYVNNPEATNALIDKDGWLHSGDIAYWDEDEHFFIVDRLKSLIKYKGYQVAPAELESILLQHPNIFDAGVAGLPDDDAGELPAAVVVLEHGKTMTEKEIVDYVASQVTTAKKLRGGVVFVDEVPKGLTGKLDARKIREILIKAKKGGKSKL
#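 Assay system: Luciferase/luciferin reagent mix; Medium: PBS as buffer for the ATP substrate; Dosing: test compounds dosed from 2 mM stocks in 100% DMSO; Times: 10 min, room temperature; Signal: luminescence from luciferase reaction; Read-out: luciferase activation; Controls: No-ATP low control, compound-free enzyme-plus-ATP high control.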
# FLuc inhib CS: counter-screen for luciferase assay inhibitors: firefly luciferase inhibition; P08659; inhibition, % at 10 µM; AID 1006; 200,000 compounds, 1.5% hits; ATPLite firefly luciferase biochemical luminescence, 10 min;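 active means inhibition above about 50% when tested at 10 µM, limit read from the data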
# PPC-1+TRAIL kill: PPC-1 cancer cell killing with TRAIL present; cell killing (% activity), % at 4 µM or 5 µM; PPC-1 cells + TRAIL, ATPLite viability luminescence; 220,000 compounds, 0.41% hits;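 active means cell killing above 50% in the first pass at 4 µM, then a duplicate retest at 5 µM averaging 50% or more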;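 further: plate controls were cells with TRAIL plus DMSO for no effect and medium-only wells lacking cells for full effect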
# The depositor's hits bear a star; · = no result shown. In the library only some 1.5% were active in any assay of this set; here they are far more common.
SMILES,TRAIL sens C8,FLuc stim CS,FLuc inhib CS,PPC-1+TRAIL kill
CCOC(=O)N1CCN(c2cc(=O)n(-c3cccc(C)c3)c(=O)[nH]2)CC1,0,1.1,-7,-10
NC(=O)c1ccccc1N/C=C/C(=O)c1ccccc1,57*,0.1,89*,47
COCCCN=C1NN=C(c2cc(C)n(Cc3ccco3)c2C)CS1,11,0.3,70*,24
C=CC(=O)Oc1ccc(N2Cc3ccccc3C2=O)cc1,7,·,·,·
CC1CCN(c2nc3ccc(C(=O)O)cc3s2)CC1,17,0.4,58*,15
Cc1cc2nc(-c3ccc[nH]c3=O)[nH]c2cc1C,90*,·,·,·
O=S(=O)(c1ccccc1)N1CCN(CC2CC3C=CC2C3)CC1 (configuration not stated),-2,1.1,-7,13
Fc1ccc(-c2nc3n(n2)Cc2ccccc2-3)cc1,57*,0.3,75*,2
O=C1/C(=C\c2ccncc2)CCc2ccccc21,20,·,·,·
N/C(=N\OC(=O)c1cccc(Br)c1)c1ccccn1,77*,·,·,·
COc1cccc(-c2nc3ccccc3c(=O)o2)c1,0,0.5,52*,6
CCCCCCCC(=O)NC1=NC(=O)C(C)(C)S1,4,·,·,-8
FC(F)(F)c1cc(CCN2CCNC[C@@H]2CC2CCCCC2)cc(C(F)(F)F)c1,67*,·,·,·
COCCN(CC(=O)Nc1cccc(C)c1C)C(=O)c1cc2c(s1)CCC2,-2,·,·,·
Nc1nc(-c2ccccc2)c(-c2ccc([N+](=O)[O-])cc2)s1,32,1.1,-6,26
COc1ccc(-c2ccc(-c3nnn(CC(=O)N4CCOCC4)n3)cc2)cc1,52*,0.3,74*,0
Cc1cc(NC(=O)CSc2nnc(-c3cccnc3)n2Cc2ccccc2)no1,-3,1.1,-7,-19
COCc1cc(C)nc2sc(C(=O)Nc3nccs3)c(N)c12,-14,0.9,6,-24
O=C(Nc1cccc(Br)c1)c1ccc(OC2CSC2)cc1,·,0.4,58*,2
CC(=O)Nc1c(O)[nH]c2ccccc12,-46,1,-3,0
Cc1ccc2nc(-c3ccc(O)c(O)c3)cn2c1,76*,·,·,·
Cc1ccc(C2=NC(=O)/C(=C/c3cc(O)c(O)c(Br)c3)S2)cc1,19,0.5,50*,14
COc1ccc(OCC(O)Cn2c(Nc3cccc(C)c3)nc3c2c(=O)n(C)c(=O)n3C)cc1 (configuration not stated),2,1,-3,-15
O=C(N/N=C/c1ccc(O)c2ncccc12)c1cccc(Br)c1,55*,1,2,19
Cc1ccc(C(=O)COC(=O)c2cnccn2)cc1,0,0.6,40,1
SMILES,TRAIL sens C8,FLuc stim CS,FLuc inhib CS,PPC-1+TRAIL kill
Cc1ccc(NC(=O)COc2ccccc2[N+](=O)[O-])nc1,60*,0.2,80*,32
CN(C)N1C(N)=C(C#N)C(c2cccs2)C2=C1CC(C)(C)CC2=O (configuration not stated),-8,1,2,-4
Nc1nc(N)c(N=Nc2ccccc2)c(=O)[nH]1,64*,·,·,·
O=C(Cc1ccccc1[N+](=O)[O-])NCc1ccc(Cl)cc1,-2,0.9,9,12
CCN1C[C@@H]2[C@@H]3C(=O)N(C)C(=O)[C@@H]3[C@](C)(C1=O)N2C(=O)c1ccc(C)cc1,8,·,·,·
Cc1c(/C=C/C(=O)c2ccc(O)cc2)cnn1C,28,0.4,58*,26
c1ccc(Cn2ncc3c(N4CCN(c5ccccc5)CC4)ncnc32)cc1,40,·,·,·
FC(F)(F)c1cccc(-c2nc3nc(Cl)c(Cl)nc3[nH]2)c1,53*,·,·,29
CCOc1ccc(NC(=O)c2cnccn2)cc1,47,0.3,72*,47
COc1ccc(C(=O)Nc2ccc3ccccc3n2)c(OC)c1OC,83*,·,·,·
CN(C(=O)/C=C/c1cnc2ccccc2c1)C1CCCCC1,31,0.4,62*,26
Nc1ccc2c(c1)C(=O)c1ccccc1-2,-19,·,·,·
N/C(=N\OC(=O)c1ccccc1[N+](=O)[O-])c1ccccn1,26,0.3,69*,·
COc1cc2c(cc1OC)CN(S(=O)(=O)/C=C/c1ccccc1)CC2,-3,·,·,·
Cc1cc(N/N=C/c2ccc(O)cc2O)nc(-n2nc(C)cc2C)n1,36,0.9,5,55*
COc1cc(C=O)ccc1OCc1ccncc1,-1,·,·,·
O=C(CSc1nnc(-c2ccc(Br)cc2)o1)Nc1cccc2ccccc12,-5,1,-1,2
O=C(Nc1ccc2ccccc2c1)c1onc2c1CCCC2,26,0.7,28,-12
Cn1cnc(Sc2ncnc3nc[nH]c23)c1[N+](=O)[O-],62*,·,·,4
COc1cccc(C=Nc2cccc3c(=O)[nH][nH]c(=O)c23)c1O,45,0.2,80*,11
CCCCS(=O)(=O)N1CCN(S(=O)(=O)c2ccc(Cl)s2)CC1,2,·,·,·
O=C(O)c1cc(-c2ccc3c(c2)OCCO3)n[nH]1,10,0.6,40,18
O=C(Nc1ccc2c(c1)OCCO2)c1cccc(Br)c1,50,·,·,·
Cc1ccc(NC(=O)CSc2nnc(C3CC3)n2N)cc1S(=O)(=O)N1CCOCC1,-10,1.1,-6,3
COc1cccc(/C=N/n2c(N)nc3ccccc32)c1OC,14,0.9,9,-4
SMILES,TRAIL sens C8,FLuc stim CS,FLuc inhib CS,PPC-1+TRAIL kill
O=c1ccc2c(ccc3ncccc32)o1,-2,·,·,·
CCOCCCn1c(=O)c2ccccc2n2c(=S)[nH]nc12,3,·,·,·
CCC(CC)c1nnc(NC(=O)CCc2ccccc2OC)s1,16,·,·,·
COc1ccc(C=C2CCc3ccccc3C2=O)cc1,87*,·,·,·
CCOC(=O)c1ccc(C(=O)OCC)c(NC(=S)Nc2ccc([N+](=O)[O-])cc2OC)c1,-1,1,4,7
O=C(CC(=O)NC1CCCCC1)N/N=C/c1ccccc1[N+](=O)[O-],13,·,·,·
Cc1nc2ccc(NC(=O)CCS(=O)(=O)c3ccccc3)cc2s1,-3,0.9,9,30
CC(C)c1ccc(NC(=O)CSc2ncccc2C(=O)Oc2cccc([N+](=O)[O-])c2)cc1,67*,1,2,28
O=C(Nc1ccc2c(c1)OCCO2)c1ccc(Br)cc1,52*,·,·,·
Nc1ncnc(N)c1N=Nc1ccccc1,66*,·,·,·
Nc1ccccc1C#CC(=O)c1ccccc1,64*,·,·,·
O=C(O)CSCC(=O)Nc1ccc(Cl)cc1C(F)(F)F,4,1.1,-9,14
CC(C)(CNC(=O)c1ccc([N+](=O)[O-])c(Cl)c1)CNC(=O)c1ccc([N+](=O)[O-])c(Cl)c1,53*,1,1,28
